The values that follow come from ChEMBL document CHEMBL1123658, “1-(2-pyridinyl)piperazine derivatives with antianaphylactic, antibronchospastic, and mast cell stabilizing activities” (J Med Chem, 1987).

SMILES strings stand for the structures.

A short description of series [1]: In vivo toxic effect was determined in mouse after oral administration with 10% aqueous acacia gum; value ranges from 2.50-3.50. It is filed as toxicity, organism-based. The procedure, abridged: (§1)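 Female albino mice, 20-30 g. Compound given orally as solution or suspension in 10% aqueous acacia gum, 10 animals per dose. Deaths recorded over 7 days.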
Series [2] deals with Rattus norvegicus. The series can be described thus: Rat PCA Test(50% inhibition of spot areas)in the female albino rats after (ip) administration in 10% aqueous acacia gum; value ranges from 24-51. It is filed as functional. Particulars: read-out: ID50 (the source's name). The procedure, abridged: (§2)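 Female albino rats (200–250 g) received intradermal ventral injections of rat anti-egg-albumin antiserum; donors were raised with egg albumin im plus H. pertussis ip, and serum was taken at 12 days. 24 h later, compound was given ip in 10% acacia gum (10 mL/kg), 10 rats/group. Challenge 30 min later was iv 0.3% egg albumin plus 1% Evans blue. Blued areas were measured 30 min after challenge.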

A short description of series [3]: In vivo toxic effect was determined in mouse after intraperitoneal administration with 10% aqueous acacia gum; value ranges from 1-1.40. It is filed as toxicity, organism-based. Particulars: ip. The procedure, abridged:
(§3)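 Female albino mice (20-30 g), 10 animals per dose, dosed intraperitoneally with compound in solution or suspension; compounds tested as salts unless noted. Mortality was recorded over 7 days.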

In series [4] the test system is Rattus norvegicus. The series can be described thus: Rat PCA Test(50% inhibition of spot areas)in the female albino rats after oral administration in 10% aqueous acacia gum; value ranges from 13-117. It counts as functional. Particulars: read-out: ID50 (the source's name). The procedure, abridged:
(§4)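 Female rats (200-250 g) were passively sensitized by ventral intradermal anti-egg-albumin antiserum. This was raised in rats by intramuscular 1% egg albumin plus ip H. pertussis vaccine, with serum taken at 12 days. After 24 h, groups of 10 were dosed orally with compound or vehicle (10 mL/kg). At 60 min, iv challenge used 0.3% egg albumin with 1% Evans blue. Blued areas were measured after 30 min.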

The subject of a further series is Cavia porcellus. The series can be described thus: Antibronchospatic activity determined by histamine stimulated bronchospasm inhibition in guinea pigs after(i.v.) administration. It is filed as functional, Bronchiole. The procedure, abridged: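 Guinea pigs, Konzett–Rössler preparation. Bronchospasm was induced with histamine. Compound was given iv (1 mL/kg) 1 min before the agonist, dissolved in saline or saline with slight excess HCl or CH3SO3H (pH 3.5–4). Three doses were tested in duplicate, chosen to give 20–90% inhibition. ID75 was read graphically from log dose–response curves.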

For series [5], the system named is Rattus norvegicus. The series can be described thus: Inhibition of mast cell degranulation was assessed in female albino rats at a dose of 45 umol/kg iv. It counts as functional.
The nature of series [6]: In vivo toxic effect was determined in mouse after intraperitoneal administration with 10% aqueous acacia gum; value ranges from 0.85-1.18. Particulars: ip. It counts as toxicity, organism-based. The gist of the method: as §3
Series [7] has as its system Rattus norvegicus. Description: Rat PCA Test(50% inhibition of spot areas)in the female albino rats after (ip) administration in 10% aqueous acacia gum; value ranges from 114-198. It is filed as functional. Particulars: read-out: ID50 (the source's name). The gist of the method:
as §2

A short description of series [8]: In vivo toxic effect was determined in mouse after oral administration with 10% aqueous acacia gum; value ranges from 0.68-1.24. It is filed as toxicity, organism-based. The gist of the method:
as §1

Series [9] concerns Rattus norvegicus. Description: Rat PCA Test(50% inhibition of spot areas)in the female albino rats after (ip) administration in 10% aqueous acacia gum; value ranges from 25-150. It counts as functional. Particulars: read-out: ID50 (the source's name). The gist of the method: as §2
A short description of series [10]: In vivo toxic effect was determined in mouse after oral administration with 10% aqueous acacia gum; value ranges from 0.86-1.66. It is filed as toxicity, organism-based. The procedure, abridged: as §1
Series [11] is described as follows: In vivo toxic effect was determined in mouse after intraperitoneal administration with 10% aqueous acacia gum; value ranges from 0.29-0.60. It counts as toxicity, organism-based. Particulars: ip. The procedure, abridged:
as §3

In series [12] the test system is Rattus norvegicus. The series can be described thus: Rat PCA Test(50% inhibition of spot areas)in the female albino rats after (ip) administration in 10% aqueous acacia gum. Particulars: read-out: ID50 (the source's name). It is filed as functional. The gist of the method: as §2
Series [13] can be described thus: In vivo toxic effect was determined in mouse after intraperitoneal administration with 10% aqueous acacia gum; value ranges from 0.43-0.73. Particulars: ip. It counts as toxicity, organism-based. The gist of the method:
as §3

Series [14] is described as follows: In vivo toxic effect was determined in mouse after oral administration with 10% aqueous acacia gum; value ranges from 0.84-1.62. It counts as toxicity, organism-based. The gist of the method:
as §1

Series [15] concerns Rattus norvegicus. Description: Rat PCA Test(50% inhibition of spot areas)in the female albino rats after (ip) administration in 10% aqueous acacia gum; value ranges from 96-124. It counts as functional. Particulars: read-out: ID50 (the source's name). The procedure, abridged: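 Antiserum came from female rats given 1% egg albumin in 0.9% NaCl intramuscularly plus Haemophilus pertussis vaccine (2 × 10^10 organisms) intraperitoneally, and was collected 12 days later. Recipient rats (200-250 g) got it intradermally at a ventral site. After 24 h, groups of 10 received vehicle or compound ip. At 30 min they were challenged iv with 0.3% egg albumin plus 1% Evans blue. Blued skin areas were measured 30 min later.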

Series [16] in a line: In vivo toxicity in mouse after oral administration with 10% aqueous acacia gum. It counts as organism-based. The gist of the method:
as §1

Series [17] concerns Rattus norvegicus. Description: Rat PCA Test(50% inhibition of spot areas)in the female albino rats after oral administration in 10% aqueous acacia gum. Particulars: read-out: ID50 (the source's name). It counts as functional. The gist of the method:
as §4

Series [18] concerns Rattus norvegicus. Description: Inhibition of mast cell degranulation was assessed in female albino rats at a dose of 43 umol/kg iv. It counts as functional.
A short description of series [19]: In vivo toxic effect was determined in mouse after intraperitoneal administration with 10% aqueous acacia gum; value ranges from 5.14-9.14. Particulars: ip. It counts as toxicity, organism-based. The procedure, abridged:
as §3

Series [20] is described as follows: In vivo toxic effect was determined in mouse after oral administration with 10% aqueous acacia gum; value ranges from 3.02-4.51. It is filed as toxicity, organism-based. The procedure, abridged:
as §1

The nature of series [21]: In vivo toxic effect was determined in mouse after intraperitoneal administration with 10% aqueous acacia gum; value ranges from 1.41-3.07. It is filed as toxicity, organism-based. Particulars: ip. The gist of the method: as §3
Series [22] deals with Rattus norvegicus. Description: Rat PCA Test(50% inhibition of spot areas)in the female albino rats after (ip) administration in 10% aqueous acacia gum; value ranges from 328-1350. It counts as functional. Particulars: read-out: ID50 (the source's name). The gist of the method:
as §2

Series [23] is described as follows: In vivo toxic effect was determined in mouse after intraperitoneal administration with 10% aqueous acacia gum; value ranges from 3.67-6.20. It is filed as toxicity, organism-based. Particulars: ip. The procedure, abridged: as §3
Series [24] in a line: In vivo toxic effect was determined in mouse after intraperitoneal administration with 10% aqueous acacia gum; value ranges from 0.40-1.72. It counts as toxicity, organism-based. Particulars: ip. The procedure, abridged: as §3
The nature of series [25]: In vivo toxic effect was determined in mouse after oral administration with 10% aqueous acacia gum; value ranges from 0.67-1.21. It counts as toxicity, organism-based. The gist of the method: as §1

Take `CC1CN(c2ccccn2)CCN1CCC(=O)Nc1ccc(N)cc1.Cl` (stereo not given): the LD50 came out at 2970 µmol/kg in [1] and 1190 µmol/kg in [3]. The ED50 in the series on Rattus norvegicus [2] turned out to be 35 µmol/kg; in the series on Rattus norvegicus [4] it was 92 µmol/kg. Moreover, the ID75 in the series with Cavia porcellus amounted to 0.59 µM/kg. Further, the inhibition in vivo at 45 µmol/kg in the series on Rattus norvegicus [5] was found to be 14%.
Consider `Cl.Nc1cccc(NC(=O)CCN2CCN(c3ccccn3)CC2)c1`, for which the values for the LD50 in [6] and in series [8] were 900 µmol/kg and 850 µmol/kg, respectively. Besides, the ED50 in the series with Rattus norvegicus [7] was determined as 148 µmol/kg. In the series with Cavia porcellus, the ID75 is 0.61 µM/kg.
Take `CC1CN(c2ccccn2)CCN1CCC(=O)Nc1ccc([N+](=O)[O-])cc1.Cl.Cl` (stereo not given): the ED50 in the series on Rattus norvegicus [9] is 61 µmol/kg. Moreover, the results for the LD50 in series [10] and in [11] were 1200 µmol/kg and 420 µmol/kg, respectively.
Take `Cl.Cl.O=C(CCN1CCN(c2ccccn2)CC1)Nc1cccc(C(F)(F)F)c1`: the ED50 in the series on Rattus norvegicus [12] was above 55 µmol/kg. The median lethal dose (LD50) in [13] amounted to 560 µmol/kg; in series [14] it was 1170 µmol/kg. Further, the ID75 in the series on Cavia porcellus amounted to 0.65 µM/kg.
In the case of `CNC(=O)Nc1ccc(NC(=O)CCN2CCN(c3ccccn3)CC2)cc1.Cl.Cl`, the results for the ED50 in the series with Rattus norvegicus [15] and with Rattus norvegicus [17] were 109 µmol/kg and above 220 µmol/kg, respectively. This molecule also came in with a median lethal dose (LD50) in [16] above 6500 µmol/kg. This molecule had an ID75 with Cavia porcellus of 0.29 µM/kg. This molecule registered an inhibition in vivo at 43 µmol/kg in the series with Rattus norvegicus [18] of 0%.
With `CCOC(=O)CC(C)N1CCN(c2ccccn2)CC1.Cl.Cl` (stereo not given), the ED50 in the series on Rattus norvegicus [12] is above 857 µmol/kg. For the same molecule, the LD50 in series [19] was 6850 µmol/kg. The molecule also gave an ID75 in the series with Cavia porcellus of 4.14 µM/kg.
Turning to `Cl.Cl.O=C(CCN1CCN(c2ccccn2)CC1)Nc1ccccc1[N+](=O)[O-]`, the ED50 with Rattus norvegicus [12] was above 230 µmol/kg. The LD50 was found to be 3700 µmol/kg in [20] and 2080 µmol/kg in [21]. This molecule yielded an ID75 in the series on Cavia porcellus of 0.58 µM/kg.
In the case of `CCOC(=O)CCN1CCN(c2ccccn2)CC1.Cl.Cl`, in the series on Rattus norvegicus [22], the ED50 came out at 665 µmol/kg. In series [23], this molecule registered an LD50 of 5080 µmol/kg. The molecule also yielded an ID75 with Cavia porcellus of 7.03 µM/kg.
For `Cl.Cl.O=C(CCN1CCN(c2ccccn2)CC1)Nc1ccc([N+](=O)[O-])cc1`, the LD50 in [24] came out at 470 µmol/kg; in [25], 810 µmol/kg. Moreover, the ID75 in the series on Cavia porcellus turned out to be 0.94 µM/kg.
